Source: ChEMBL document CHEMBL2146440, “Rearranged benzophenones and prenylated xanthones from Garcinia propinqua twigs” (2012)
In brackets after ≈: the same amount, converted by molar mass. Activity calls are given as the source filed them. No cut-off for these calls is given here.

What was measured:
[1] = tested on: Staphylococcus aureus; assay: Antibacterial activity against methicillin-resistant Staphylococcus aureus SK1 by two-fold broth dilution method; type: functional
Summary of the method: (§1)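 MRSA SK1 was tested in a panel with Gram-positive S. aureus TISTR 1466 and Gram-negative E. coli TISTR 780 and S. typhimurium TISTR 292. Values are in μg/mL.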

[2] = tested on: Staphylococcus aureus; assay: Antibacterial activity against Staphylococcus aureus TISTR 1466 by two-fold broth dilution method; type: functional
[3] = tested on: Escherichia coli; assay: Antibacterial activity against Escherichia coli TISTR 780 by two-fold broth dilution method; type: functional
[4] = tested on: Salmonella typhimurium; assay: Antibacterial activity against Salmonella typhimurium TISTR 292 by two-fold broth dilution method; type: functional, Salmonella enterica subsp. enterica serovar Typhimurium
[5] = tested on: Staphylococcus aureus; assay: Antibacterial activity against methicillin-resistant Staphylococcus aureus SK1 at >128 ug/mL by two-fold broth dilution method; type: functional, organism-based; summary of the method: as §1
[6] = tested on: Staphylococcus aureus; assay: Antibacterial activity against Staphylococcus aureus TISTR 1466 at >128 ug/mL by two-fold broth dilution method; type: functional, organism-based

Molecule	MIC [1] [µg/mL]	MIC [2]	MIC [3] [µg/mL]	MIC ([4]; Salmonella enterica) [µg/mL]	MIC ([4]; Salmonella enterica subsp. enterica serovar Typhimurium) [µg/mL]	MIC [5]	MIC [6]
C=C(C)CC[C@@H]1C[C@]2(CC=C(C)C)C(=O)/C(=C(\O)c3ccccc3)C(=O)[C@]3(CC=C(C)C)C[C@@]1(C)O[C@@]32O [XEROPHENONE A]	128 (≈ 247 µM)	inactive	128 (≈ 247 µM)	128 (≈ 247 µM)	–	–	–
GENTAMICIN	–	–	0.25	–	0.125	–	–
CC(C)=CCc1c2c(c3oc4c(O)ccc(O)c4c(=O)c3c1O)C=CC(C)(C)O2 [MORUSIGNIN J]	–	128 µg/mL (≈ 325 µM)	128 (≈ 325 µM)	–	–	–	–
C=CC(C)(C)c1c2c(c(O)c3c(=O)c4ccc(O)c(O)c4oc13)C=CC(C)(C)O2 [MACLURAXANTHONE]	4 (≈ 10.1 µM)	4 µg/mL (≈ 10.1 µM)	128 (≈ 325 µM)	–	–	–	–
C=C(C)CC[C@@H]1C[C@@]2(CC=C(C)C)C(=O)[C@]3(CC=C(C)C)C[C@@]1(C)C2(O)/C(=C(/O)c1ccccc1)C3=O (relative stereo)	64 (≈ 127 µM)	64 µg/mL (≈ 127 µM)	128 (≈ 255 µM)	128 (≈ 255 µM)	–	–	–
C=CC(C)(C)c1c2c(c(O)c3c(=O)c4ccc(O)c(OC)c4oc13)C=CC(C)(C)O2	4 (≈ 9.79 µM)	2 µg/mL (≈ 4.9 µM)	128 (≈ 313 µM)	128 (≈ 313 µM)	–	–	–
COc1c(CC=C(C)C)c(O)c2c(=O)c3ccc(O)c(OC)c3oc2c1CC=C(C)C [DOITUNGGARCINONE C]	128 (≈ 302 µM)	128 µg/mL (≈ 302 µM)	128 (≈ 302 µM)	–	–	–	–
CC(C)=CCc1c(O)c(CC=C(C)C)c2oc3c(O)ccc(O)c3c(=O)c2c1O [GARTANIN]	–	128 µg/mL (≈ 323 µM)	128 (≈ 323 µM)	128 (≈ 323 µM)	–	inactive	–
CN[C@H](CC(C)C)C(=O)N[C@H]1C(=O)N[C@@H](CC(N)=O)C(=O)N[C@H]2C(=O)N[C@H]3C(=O)N[C@H](C(=O)N[C@H](C(=O)O)c4cc(O)cc(O)c4-c4cc3ccc4O)[C@H](O)c3ccc(c(Cl)c3)Oc3cc2cc(c3O[C@@H]2O[C@H](CO)[C@@H](O)[C@H](O)[C@H]2O[C@H]2C[C@](C)(N)[C@H](O)[C@H](C)O2)Oc2ccc(cc2Cl)[C@H]1O [VANCOMYCIN]	–	0.25 µg/mL (≈ 0.173 µM)	–	–	–	–	–
C=C(C)CC[C@@H]1C[C@]23CC4C(C)(C)c5ccccc5C(=O)C45C(=O)[C@@](CC=C(C)C)(C[C@@]1(C)[C@]52O)C3=O (relative stereo)	–	128 µg/mL (≈ 256 µM)	128 (≈ 256 µM)	128 (≈ 256 µM)	–	inactive	–
COc1c(O)ccc2c(=O)c3c(O)c4c(c(CC=C(C)C)c3oc12)OC(C)(C)C=C4	–	–	128 (≈ 313 µM)	128 (≈ 313 µM)	–	inactive	inactive
COc1c(CC=C(C)C)c(O)c2c(=O)c3ccc(O)c(O)c3oc2c1CC=C(C)C [DULXANTHONE B]	16 (≈ 39 µM)	32 µg/mL (≈ 78 µM)	128 (≈ 312 µM)	128 (≈ 312 µM)	–	–	–
